Our source for the ED50, Ki and E values is ChEMBL document CHEMBL1125444 (J Med Chem, 1992).

Bounds are passed on as bounds.

For assay [1], the target named is 5-hydroxytryptamine receptor 4 (Rattus norvegicus) (UniProt Q62758). Kind of assay: Relaxation of carbachol induced contractions of rat tunica muscularis mucosae. Summed up: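 Rat esophagus tunica muscularis mucosae strips, equilibrated 30 min, then contracted isometrically with carbachol (3 μM) to a stable tonic plateau within 20 min. Test agent added cumulatively to relax the strip. Buffer held corticosterone acetate (30 μM), fluoxetine (1 μM) and pargyline (10 μM).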

The target in assay [2] is T1, Serotonin 3 (5-HT3) receptor (Rattus norvegicus, UniProt P35563+Q9JJ16).
T1 sequence (P35563 whole entry): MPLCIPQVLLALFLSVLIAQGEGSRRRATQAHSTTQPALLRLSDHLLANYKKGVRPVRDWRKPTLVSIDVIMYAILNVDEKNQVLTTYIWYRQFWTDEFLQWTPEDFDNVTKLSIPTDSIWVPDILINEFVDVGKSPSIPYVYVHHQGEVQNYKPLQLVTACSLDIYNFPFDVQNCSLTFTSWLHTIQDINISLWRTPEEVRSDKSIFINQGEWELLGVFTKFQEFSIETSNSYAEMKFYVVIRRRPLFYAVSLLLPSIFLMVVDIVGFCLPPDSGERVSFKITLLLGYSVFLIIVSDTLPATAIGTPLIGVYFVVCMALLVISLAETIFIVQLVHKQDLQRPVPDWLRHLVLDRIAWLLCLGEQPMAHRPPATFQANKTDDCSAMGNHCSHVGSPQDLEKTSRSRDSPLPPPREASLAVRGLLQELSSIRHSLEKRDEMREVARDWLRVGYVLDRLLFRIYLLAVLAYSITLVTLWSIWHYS
T1 sequence (Q9JJ16 whole entry): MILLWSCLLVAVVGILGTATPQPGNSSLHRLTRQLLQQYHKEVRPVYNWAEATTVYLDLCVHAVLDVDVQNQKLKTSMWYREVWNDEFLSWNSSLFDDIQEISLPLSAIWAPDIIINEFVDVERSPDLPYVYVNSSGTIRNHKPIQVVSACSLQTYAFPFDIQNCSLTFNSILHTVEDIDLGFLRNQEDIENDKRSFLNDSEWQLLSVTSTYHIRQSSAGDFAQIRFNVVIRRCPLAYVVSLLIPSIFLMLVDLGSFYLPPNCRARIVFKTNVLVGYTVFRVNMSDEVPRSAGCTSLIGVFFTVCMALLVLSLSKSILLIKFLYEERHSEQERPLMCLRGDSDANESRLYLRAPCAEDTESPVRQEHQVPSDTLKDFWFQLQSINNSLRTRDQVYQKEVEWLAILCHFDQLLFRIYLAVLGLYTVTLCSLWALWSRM
Kind of assay: Inhibition of [3H]GR-65630 binding to 5-hydroxytryptamine 3 receptor. The assay is classed as protein-complex assay.

The target in another assay is Adrenergic receptor beta (Rattus norvegicus, UniProt P18090+P10608+P26255). Briefly: The ability to inhibit [3H]dihydroalprenolol prenolol binding to Beta adrenergic receptor in rat whole brain.
The target in a further assay is D(1A) dopamine receptor (Rattus norvegicus, UniProt P18901). Briefly: The ability to inhibit [3H]-SCH- 23390 binding to Dopamine receptor D1 in rat striata.
A further assay addresses D(2) dopamine receptor (Rattus norvegicus, UniProt P61169). Kind of assay: The ability to inhibit [3H]domperidone binding to dopamine receptor D2 in rat striata.
Assay [3] has as its target T2, Alpha-1A adrenergic receptor (Rattus norvegicus, UniProt P43140).
T2 sequence (P43140 whole entry): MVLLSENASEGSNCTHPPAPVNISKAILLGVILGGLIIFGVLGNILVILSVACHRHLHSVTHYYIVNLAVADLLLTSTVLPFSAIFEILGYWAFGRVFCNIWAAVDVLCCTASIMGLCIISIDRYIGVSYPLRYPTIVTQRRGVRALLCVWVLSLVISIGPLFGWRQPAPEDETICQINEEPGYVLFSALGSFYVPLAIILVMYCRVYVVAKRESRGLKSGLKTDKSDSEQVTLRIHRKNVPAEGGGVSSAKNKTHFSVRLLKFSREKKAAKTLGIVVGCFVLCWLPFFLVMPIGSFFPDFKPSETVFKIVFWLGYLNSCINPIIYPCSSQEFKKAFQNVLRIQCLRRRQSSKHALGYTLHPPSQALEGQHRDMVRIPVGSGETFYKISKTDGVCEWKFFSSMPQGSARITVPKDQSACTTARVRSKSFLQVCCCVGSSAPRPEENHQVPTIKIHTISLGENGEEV
Briefly: The ability to inhibit [3H]prazosin binding to Alpha-1 adrenergic receptor in rat whole brain.

The target in assay [4] is T1, Serotonin 3 (5-HT3) receptor. Kind of assay: The ability to inhibit [3H]GR-65630 binding to 5-hydroxytryptamine 3 receptor in rat brain cortices. The format is tissue-based. An outline of the steps: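 Membranes from male rat brain cortices incubated with [3H]GR65630 (0.2 nM) as radioligand.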
Assay [5] addresses Serotonin 2 (5-HT2) receptor (Rattus norvegicus, UniProt P30994+P08909+P14842). Kind of assay: The ability to inhibit [3H]ketanserin binding to 5-hydroxytryptamine 2 receptor in rat whole brain.
Assay [6] concerns the target Serotonin 1 (5-HT1) receptor (Rattus norvegicus, UniProt P28564+P30940+P19327+P28565). Briefly: The ability to inhibit [3H]5-HT binding to 5-hydroxytryptamine 1 receptor in rat cortex.
A short description of assay [7]: %E relative to serotonin is 100%. The format is functional.
The target of assay [8] is T3, Adrenergic receptor alpha-2 (Rattus norvegicus, UniProt P22086+P19328+P22909).
T3 sequence (P22086 whole entry): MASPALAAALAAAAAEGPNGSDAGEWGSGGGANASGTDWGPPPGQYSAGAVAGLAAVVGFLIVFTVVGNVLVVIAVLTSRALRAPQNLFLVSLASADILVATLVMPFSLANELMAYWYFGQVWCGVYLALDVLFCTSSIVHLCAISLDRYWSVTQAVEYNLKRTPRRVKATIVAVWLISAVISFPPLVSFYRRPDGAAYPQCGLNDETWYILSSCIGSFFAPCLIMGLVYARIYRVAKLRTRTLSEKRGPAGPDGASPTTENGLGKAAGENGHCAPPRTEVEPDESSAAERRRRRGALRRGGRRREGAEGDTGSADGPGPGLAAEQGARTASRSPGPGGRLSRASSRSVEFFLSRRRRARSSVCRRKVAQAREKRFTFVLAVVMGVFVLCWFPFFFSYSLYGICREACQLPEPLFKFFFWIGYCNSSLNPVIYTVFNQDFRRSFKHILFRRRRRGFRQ
T3 sequence (P19328 whole entry): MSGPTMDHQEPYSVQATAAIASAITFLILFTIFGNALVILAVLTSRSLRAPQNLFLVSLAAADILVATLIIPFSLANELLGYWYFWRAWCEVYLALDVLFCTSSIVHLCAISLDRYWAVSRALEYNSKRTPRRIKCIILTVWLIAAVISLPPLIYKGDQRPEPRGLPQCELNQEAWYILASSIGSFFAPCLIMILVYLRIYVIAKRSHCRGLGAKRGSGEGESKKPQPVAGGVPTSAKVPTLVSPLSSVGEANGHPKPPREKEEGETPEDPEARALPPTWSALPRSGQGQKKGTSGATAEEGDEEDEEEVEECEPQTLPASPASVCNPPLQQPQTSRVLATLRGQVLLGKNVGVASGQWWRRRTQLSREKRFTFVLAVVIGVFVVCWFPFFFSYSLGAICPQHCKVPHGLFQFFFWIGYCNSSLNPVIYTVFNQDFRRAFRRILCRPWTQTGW
T3 sequence (P22909 whole entry): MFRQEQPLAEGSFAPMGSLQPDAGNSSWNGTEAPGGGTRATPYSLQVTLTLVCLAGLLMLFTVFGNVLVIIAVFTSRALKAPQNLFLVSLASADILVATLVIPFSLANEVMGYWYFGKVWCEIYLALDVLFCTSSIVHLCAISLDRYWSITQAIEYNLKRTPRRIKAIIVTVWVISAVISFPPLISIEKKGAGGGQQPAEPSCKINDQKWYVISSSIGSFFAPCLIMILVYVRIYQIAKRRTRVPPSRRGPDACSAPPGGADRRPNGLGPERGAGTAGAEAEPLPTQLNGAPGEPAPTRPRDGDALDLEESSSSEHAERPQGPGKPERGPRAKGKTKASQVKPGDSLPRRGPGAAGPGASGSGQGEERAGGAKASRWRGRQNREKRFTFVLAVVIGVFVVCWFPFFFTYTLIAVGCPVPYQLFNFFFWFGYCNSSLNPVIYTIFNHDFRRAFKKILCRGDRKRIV
Briefly: The ability to inhibit [3H]rauwolscine binding to alpha-2 adrenergic receptor in rat cortex.

Sequence of D(2) dopamine receptor (P61169 whole entry): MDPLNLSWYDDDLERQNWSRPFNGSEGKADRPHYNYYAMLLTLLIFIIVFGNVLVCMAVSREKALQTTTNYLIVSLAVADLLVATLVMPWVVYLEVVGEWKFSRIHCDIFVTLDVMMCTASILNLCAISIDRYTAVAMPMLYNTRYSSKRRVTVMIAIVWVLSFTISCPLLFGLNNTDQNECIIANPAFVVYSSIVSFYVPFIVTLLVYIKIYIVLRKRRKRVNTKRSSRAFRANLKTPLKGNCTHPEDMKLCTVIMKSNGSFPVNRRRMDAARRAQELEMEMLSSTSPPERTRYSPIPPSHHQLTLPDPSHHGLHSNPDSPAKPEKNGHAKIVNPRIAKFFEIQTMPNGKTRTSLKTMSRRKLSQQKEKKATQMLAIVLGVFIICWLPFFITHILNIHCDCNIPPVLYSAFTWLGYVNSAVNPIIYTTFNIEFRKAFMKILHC
Sequence of D(1A) dopamine receptor (P18901 whole entry): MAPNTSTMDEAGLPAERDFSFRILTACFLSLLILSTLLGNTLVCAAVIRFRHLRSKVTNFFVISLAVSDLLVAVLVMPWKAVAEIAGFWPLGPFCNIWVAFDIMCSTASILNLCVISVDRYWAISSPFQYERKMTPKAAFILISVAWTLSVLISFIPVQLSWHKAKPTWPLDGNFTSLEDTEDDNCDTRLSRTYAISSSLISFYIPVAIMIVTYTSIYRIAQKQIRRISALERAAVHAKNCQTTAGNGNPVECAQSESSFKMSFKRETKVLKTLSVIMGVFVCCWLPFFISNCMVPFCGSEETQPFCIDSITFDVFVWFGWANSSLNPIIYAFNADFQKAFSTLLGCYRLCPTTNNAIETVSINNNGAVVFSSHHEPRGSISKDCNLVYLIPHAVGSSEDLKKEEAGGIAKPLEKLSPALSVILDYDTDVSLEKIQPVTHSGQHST
Sequence of 5-hydroxytryptamine receptor 4 (Rattus norvegicus) (Q62758 whole entry): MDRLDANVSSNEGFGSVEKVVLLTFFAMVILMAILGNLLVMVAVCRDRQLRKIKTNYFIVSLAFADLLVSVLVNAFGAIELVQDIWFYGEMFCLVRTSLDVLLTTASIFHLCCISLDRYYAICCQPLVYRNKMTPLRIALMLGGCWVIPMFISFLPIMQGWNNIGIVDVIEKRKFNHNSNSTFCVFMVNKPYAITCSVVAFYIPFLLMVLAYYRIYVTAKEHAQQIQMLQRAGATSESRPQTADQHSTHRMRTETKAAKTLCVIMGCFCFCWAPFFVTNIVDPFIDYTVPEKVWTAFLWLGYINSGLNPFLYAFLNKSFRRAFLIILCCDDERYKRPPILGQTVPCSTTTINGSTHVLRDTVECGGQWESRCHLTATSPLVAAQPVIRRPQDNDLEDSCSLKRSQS

`O=C(NC1CCN2CCCC12)c1ccccc1` (centres undefined) gave an ED50 in assay [1] above 10000 nM. Besides, the Ki in assay [2] was above 200 nM.

`CCOc1cc(N)c(Cl)cc1C(=O)NCC1CCN2CCCC12` (centres undefined) displayed an ED50 in assay [1] of 1380 nM. Also, the affinity in assay [2], expressed as Ki, was 25 nM.

Regarding `COc1cc(N)c(Cl)cc1C(=O)NC[C@H]1CCN2CCC[C@H]12`, in [1], the ED50 was found to be 323 nM. Besides, the Ki in [2] was found to be 66 nM.

`CC(C)n1c(=O)n(C(=O)CC2CC3CCC(C2)N3C)c2ccccc21` (centres undefined) returned an ED50 in [1] of 40.2 nM. The Ki (at Adrenergic receptor beta; at D(1A) dopamine receptor; at D(2) dopamine receptor; in assay [3]; in assay [4]; in [5]) was above 10000 nM in each case. The Ki in assay [6] and in [8] was above 10000 nM in each case. Further, the E in assay [7] is above 111%.

Compound `NCCc1c[nH]c2ccc(O)cc12` returned an ED50 in assay [1] of 16 nM.

The compound `COc1cc(N)c(Cl)cc1C(=O)NC[C@@H]1CCN2CCC[C@@H]12` (relative stereo) yielded an ED50 in [1] of 23 nM. The Ki (on Adrenergic receptor beta; at D(1A) dopamine receptor; on D(2) dopamine receptor; in [3]; in assay [5]; in [6]) was above 10000 nM throughout. Further, the values for the Ki in [8] and in assay [2] were above 10000 nM and 152 nM, respectively. For the same compound, the E in [7] was determined as 93%.

For the compound `COc1cc(N)c(Cl)cc1C(=O)NCC1CCN2CCCC12` (stereo in doubt; 1A) [listing 1 of 2 here], the Ki in assay [2] was 104 nM.

On to `COc1cc(N)c(Cl)cc1C(=O)NCC1CCN2CCCC12` (stereo in doubt; 1A) [listing 2 of 2 here], for which the ED50 in [1] was 64 nM.

`COc1cc(N)c(Cl)cc1C(=O)NCC1CCN2CCCC12` (stereo in doubt; 1E) [listing 1 of 2 here] had a Ki in [2] of 278 nM.

In the case of `COc1cc(N)c(Cl)cc1C(=O)NCC1CCN2CCCC12` (stereo in doubt; 1E) [listing 2 of 2 here], the ED50 in assay [1] was 280 nM.

Compound `COc1cc(N)c(Cl)cc1C(=O)NC1CCN2CCCC12` (stereo in doubt; 1F) [listing 1 of 2 here] gave an inhibition constant (Ki) in assay [2] of 14 nM.

In assay [1], `COc1cc(N)c(Cl)cc1C(=O)NC1CCN2CCCC12` (stereo in doubt; 1F) [listing 2 of 2 here] had an ED50 of 187 nM.

Regarding `CCOc1cc(N)c(Cl)cc1C(=O)NC1CCN2CCCC12` (stereo in doubt; 1G) [listing 1 of 2 here], the affinity in [2], expressed as Ki, was 8 nM.

Regarding `CCOc1cc(N)c(Cl)cc1C(=O)NC1CCN2CCCC12` (stereo in doubt; 1G) [listing 2 of 2 here], the ED50 in assay [1] came to 2270 nM.

`COc1cc(N)c(Cl)cc1C(=O)NC1CCN2CCCC12` (stereo in doubt; 1J) [listing 1 of 2 here]: in [2], the Ki came to 96 nM.

In [1], `COc1cc(N)c(Cl)cc1C(=O)NC1CCN2CCCC12` (stereo in doubt; 1J) [listing 2 of 2 here] had an ED50 of 3450 nM.

As for `CCOc1cc(N)c(Cl)cc1C(=O)NC1CCN2CCCC12` (stereo in doubt; 1K) [listing 1 of 2 here], the affinity in assay [2] corresponds to a Ki of 99 nM.

`CCOc1cc(N)c(Cl)cc1C(=O)NC1CCN2CCCC12` (stereo in doubt; 1K) [listing 2 of 2 here] displayed an ED50 in assay [1] above 10000 nM.

`COc1cc(N)c(Cl)cc1C(=O)N[C@H]1CN2CCC1CC2` [(R)ZACOPRIDE] yielded an ED50 in assay [1] of 505 nM. Further, the Ki on Adrenergic receptor beta is above 10000 nM; at D(1A) dopamine receptor, above 10000 nM; at D(2) dopamine receptor it was above 10000 nM; in assay [3], above 10000 nM; in [5], 415 nM; in assay [6], above 10000 nM. Also, the Ki in assay [8] is above 10000 nM; in [2], 8 nM. For the same compound, the E in assay [7] worked out at 96%.

Consider `COc1cc(N)c(Cl)cc1C(=O)NC1CCN(CCCOc2ccc(F)cc2)CC1OC` (centres undefined) [CISAPRIDE], for which the ED50 in [1] amounted to 54.7 nM. Further, the Ki on Adrenergic receptor beta was above 10000 nM; at D(1A) dopamine receptor, 1700 nM; in assay [3], 30 nM; in assay [6], above 10000 nM. Moreover, the E in assay [7] was 105%.

As to `CCN(CC)CCNC(=O)c1cc(Cl)c(N)cc1OC` [METOCLOPRAMIDE], in [1], the ED50 turned out to be 24100 nM. Besides, in assay [2], the affinity corresponds to a Ki of 240 nM.

In assay [1], `COc1cc(N)c(Cl)cc1C(=O)NC1CCN2CCCC1C2` (centres undefined) [RENZAPRIDE] registered an ED50 of 44 nM. Moreover, the Ki (on Adrenergic receptor beta; at D(1A) dopamine receptor; on D(2) dopamine receptor; in [3]; in assay [8]) was above 10000 nM each time. The E in [7] is 98%.
